Measurements taken from paper PMC3033481 (Journal of the American Chemical Society, 2011).
Entries after “also recorded” stand apart in the source; their conditions may differ.

Legend:
[1] = test system: BrdU+ cells in the hippocampal dentate gyrus; test: In vivo neurogenesis; design: species or system C57BL/J6 mice; conditions: for proneurogenic activity (BrdU+ cells in dentate gyrus), in words: 10 μM solution infused ICV, 12 μL/day, 7 days, live mice
Procedure, shortened: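 Adult (12-week-old) wild-type C57BL/J6 mice, 4 per compound. Test compound solutions (10–0.01 μM) delivered by osmotic minipump into the left lateral ventricle at 12 μL/day for 7 days; the vehicle was artificial CSF. BrdU+ cells counted in SGZ/dentate gyrus of the contralateral hemisphere, every fifth 40 μm section, normalized to dentate volume. Mean ± SEM.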

[2] = mouse, in vivo, cited from earlier work
histamine H2 receptor = histamine H2 receptor (Homo sapiens, UniProt P25021); test: Histamine H2 competition binding assay; conditions: for Histamine H2 binding (% displacement @ 10 μM): displacement of [125I]aminopotentidine (0.1 nM) with 10 μM drug
Sequence of histamine H2 receptor (P25021 whole entry): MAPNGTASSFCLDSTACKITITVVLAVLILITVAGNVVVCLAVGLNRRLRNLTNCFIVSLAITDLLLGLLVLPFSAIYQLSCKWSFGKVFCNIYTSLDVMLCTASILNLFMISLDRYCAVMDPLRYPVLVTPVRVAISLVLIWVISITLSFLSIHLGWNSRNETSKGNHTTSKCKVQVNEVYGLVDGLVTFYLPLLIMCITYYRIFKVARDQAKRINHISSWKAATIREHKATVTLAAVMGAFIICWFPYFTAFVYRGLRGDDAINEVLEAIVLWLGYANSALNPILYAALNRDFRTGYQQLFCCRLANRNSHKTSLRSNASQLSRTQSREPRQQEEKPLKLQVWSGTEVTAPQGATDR

[3] = test system: neurogenesis in the dentate gyrus; conditions: rats, cited from earlier work
neural precursor cells = conditions: time-course experiments; cited from earlier work
neurogenesis = conditions: cited from earlier work
[4] = test system: embryonic, weaning or adult mice; conditions: mouse, in vivo; cited from earlier work
[5] = test system: dentate gyrus in mice deficient in the npas3 gene; conditions: cited from earlier work
[6] = test system: BrdU+ cells in the hippocampal dentate gyrus; conditions: cited from earlier work
hERG channel = hERG channel (Homo sapiens, UniProt Q12809)
Sequence of hERG channel (Q12809 whole entry): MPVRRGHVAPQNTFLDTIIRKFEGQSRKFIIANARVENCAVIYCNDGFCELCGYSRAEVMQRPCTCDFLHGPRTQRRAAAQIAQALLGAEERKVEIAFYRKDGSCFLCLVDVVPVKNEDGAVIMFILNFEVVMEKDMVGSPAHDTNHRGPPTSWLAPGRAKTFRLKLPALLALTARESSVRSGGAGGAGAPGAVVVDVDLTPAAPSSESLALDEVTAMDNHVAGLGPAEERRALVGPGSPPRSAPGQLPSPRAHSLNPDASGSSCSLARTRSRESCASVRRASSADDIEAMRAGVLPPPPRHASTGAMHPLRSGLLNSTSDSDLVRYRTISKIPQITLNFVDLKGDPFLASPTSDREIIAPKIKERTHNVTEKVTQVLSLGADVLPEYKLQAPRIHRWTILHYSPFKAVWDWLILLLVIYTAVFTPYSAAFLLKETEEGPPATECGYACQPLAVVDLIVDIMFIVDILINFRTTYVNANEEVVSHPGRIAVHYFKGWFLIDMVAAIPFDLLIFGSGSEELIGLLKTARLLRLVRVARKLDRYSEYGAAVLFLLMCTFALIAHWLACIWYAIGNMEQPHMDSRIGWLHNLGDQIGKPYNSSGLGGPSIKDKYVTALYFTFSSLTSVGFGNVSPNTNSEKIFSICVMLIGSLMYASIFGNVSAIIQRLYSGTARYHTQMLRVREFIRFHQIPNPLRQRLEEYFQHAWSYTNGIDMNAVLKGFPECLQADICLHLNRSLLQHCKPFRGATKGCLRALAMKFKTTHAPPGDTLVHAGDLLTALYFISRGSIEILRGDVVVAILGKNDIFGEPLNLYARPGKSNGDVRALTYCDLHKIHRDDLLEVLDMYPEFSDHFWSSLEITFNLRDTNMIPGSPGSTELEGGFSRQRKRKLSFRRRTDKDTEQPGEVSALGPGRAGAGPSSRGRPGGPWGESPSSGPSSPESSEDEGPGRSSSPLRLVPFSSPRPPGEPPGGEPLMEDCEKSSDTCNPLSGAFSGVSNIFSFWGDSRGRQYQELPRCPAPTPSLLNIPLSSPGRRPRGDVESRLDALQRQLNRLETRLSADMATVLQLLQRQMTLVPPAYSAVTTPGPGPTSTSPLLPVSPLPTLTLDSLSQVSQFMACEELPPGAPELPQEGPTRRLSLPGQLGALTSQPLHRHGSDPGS

HeLa cells = test: Cell viability assay; assay type: cell-based

Compound: OC(CNc1ccccc1)Cn1c2ccc(Cl)cc2c2cc(Cl)ccc21 (centres unmarked) [Compound 1]
- proneurogenic activity (BrdU+ cells in dentate gyrus), in words [1]: did not appear active

Compound: OC(CNc1ccccc1)Cn1c2ccccc2c2ccccc21 (centres unmarked) [Compound 2]
- proneurogenic activity (BrdU+ cells in dentate gyrus), in words [1]: did not appear active

Compound: CCOc1ccc(NCC(O)Cn2c3ccc(Br)cc3c3cc(Br)ccc32)cc1 (centres unmarked) [Compound 4-OEt]
- proneurogenic activity (BrdU+ cells in dentate gyrus), in words [1]: highly active

Compound: COc1cccc(NCC(O)Cn2c3ccc(Br)cc3c3cc(Br)ccc32)c1 (centres unmarked) [Compound 7]
- proneurogenic activity (BrdU+ cells in dentate gyrus), in words [1]: well tolerated; also recorded: little effect on activity
- difference in activity between the two enantiomers ([1]; enantiomeric pairs tested, same enantiomer more active in all three cases): significant difference in activity

Compound: COc1ccc(NCC(O)Cn2c3ccc(Br)cc3c3cc(Br)ccc32)cc1 (centres unmarked) [Compound 8]
- proneurogenic activity (BrdU+ cells in dentate gyrus), in words [1]: well tolerated; also recorded: highly active

Compound: OC(CNc1ccccc1)Cn1c2ccc(Cl)cc2c2cc(Cl)ccc21 (centres unmarked) [Compound 17]
- proneurogenic activity (BrdU+ cells in dentate gyrus), in words [1]: little activity

Compound: CCOc1cccc(NCC(O)Cn2c3ccc(Br)cc3c3cc(Br)ccc32)c1 (centres unmarked) [Compound 21]
- proneurogenic activity (BrdU+ cells in dentate gyrus), in words [1]: essentially abrogated activity

Compound: [N-]=[N+]=Nc1cccc(NCC(O)Cn2c3ccc(Br)cc3c3cc(Br)ccc32)c1 (centres unmarked) [Compound 22]
- proneurogenic activity (BrdU+ cells in dentate gyrus), in words [1]: substantially decreased activity

Compound: [N-]=[N+]=Nc1ccc(NCC(O)Cn2c3ccc(Br)cc3c3cc(Br)ccc32)cc1 (centres unmarked) [Compound 23]
- proneurogenic activity (BrdU+ cells in dentate gyrus), in words [1]: highly active

Compound: FC(CNc1ccccc1)Cn1c2ccc(Br)cc2c2cc(Br)ccc21 (centres unmarked) [Compound 52]
- proneurogenic activity (BrdU+ cells in dentate gyrus), in words [1]: gains little from fluorination

Compound: COc1ccc(NCC(F)Cn2c3ccc(Br)cc3c3cc(Br)ccc32)cc1 (centres unmarked) [Compound 54]
- proneurogenic activity (BrdU+ cells in dentate gyrus), in words [1]: improved by fluorination

Compound: OC(CNc1ccccc1)Cn1c2ccc(Br)cc2c2cc(Br)ccc21 (centres unmarked) [Compound P7C3]
- AUC brain: AUC plasma ratio ([2]; po): 3.7
- oral availability, in words [2]: orally available
- Histamine H2 binding, in words (histamine H2 receptor; 10 μM drug): modest binding
- Histamine H2 binding (% displacement @ 10 μM) (histamine H2 receptor): 63 % displacement
- Half life in cell culture, Human hepatocytes (human hepatocytes): >4 h
- Half life in cell culture, Mouse hepatocytes (mouse hepatocytes): >4 h
- cognitive capacity ([3]; as a function of terminal aging): preserved cognitive capacity
- neurogenesis in the dentate gyrus ([3]; terminal aging): enhanced neurogenesis in the dentate gyrus
- neuron cell death ([3]; terminal aging): impeded neuron cell death
- proliferation of neural precursor cells (neural precursor cells): does not stimulate proliferation
- neurogenesis activity, oral dose 1 mg/kg (neurogenesis; oral dose 1 mg/kg): measurable activity
- neurogenesis activity, oral dose 5 mg/kg (neurogenesis; oral dose of 5 mg/kg): maximal neurogenesis activity
- toxicity to mice [4]: not toxic
- structure and function of the dentate gyrus [5]: repair the structure and function of the dentate gyrus
- neurogenesis activity, 1 μM solution ([6]; 1 μM solution infused ICV, 12 μL/day for 7 days): maintains activity
- number of BrdU+ cells relative to mice treated with vehicle alone ([6]; 10 μM ICV, 7 days, vehicle artificial CSF, similar number as FGF-2): approximately twice
- hERG binding (% displacement @ 10 μM) (hERG channel): 92 % displacement
- GI50 (HeLa cells): 5.1 µM

Compound: Cc1ccc2c(c1)c1c(n2CCc2ccc(C)nc2)CCN(C)C1 [dimebon, reference compound]
- proneurogenic activity (BrdU+ cells in dentate gyrus), in words [1]: active in our neurogenesis assay, but substantially less so than P7C3
- Histamine H2 binding (% displacement @ 10 μM) (histamine H2 receptor): 99 % displacement
